This passage reports MIC results from ChEMBL document CHEMBL1275443, “Functional diversity among metallo-beta-lactamases: characterization of the CAR-1 enzyme of Erwinia carotovora” (2008).

Assay type in all cases: functional
Assay [1] deals with Escherichia coli. The experiment in a line: Antimicrobial activity against Escherichia coli DH5alpha harboring plasmid pLBII carrying beta-lactamase CAR-1 gene after 24 hrs by broth microdilution method. The gist of the method:
(§1)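 MIC by CLSI broth microdilution in Mueller-Hinton broth at 37°C. Inoculum was 5 x 10^4 CFU/well, and growth was aerobic.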
On the technique in general: In broth dilution the organism is exposed to a series of concentrations in liquid medium.

The test system of assay [2] is Escherichia coli. The experiment in a line: Antimicrobial activity against Escherichia coli DH5alpha harboring plasmid BC-SK after 24 hrs by broth microdilution method. The gist of the method: as §1
In assay [3] the test system is Pectobacterium atrosepticum. The assay can be described thus: Antimicrobial activity against Erwinia carotovora subsp. atroseptica DSM 30184 after 24 hrs by broth microdilution method. The following applies: DSM 30184, 24 h. The method, boiled down:
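CLSI broth microdilution in nutrient broth with an inoculum of 5 x 10^4 CFU/well. MIC was read after 24 h at 28°C under aerobic growth.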

Molecules are shown by their SMILES. Values after ≈ are worked out from the molar mass of the structure shown.

For `CO[C@@]1(NC(=O)Cc2cccs2)C(=O)N2C(C(=O)O)=C(COC(N)=O)CS[C@@H]21` [CEFOXITIN], the MIC (commonly the smallest concentration in the dilution series that meets the test's criterion for growth inhibition) in assay [1] came out at 8 µg/mL (≈ 18.7 µM); in assay [2], 4 µg/mL (≈ 9.36 µM); in assay [3], 8 µg/mL (≈ 18.7 µM).

For `CO/N=C(\C(=O)N[C@@H]1C(=O)N2C(C(=O)[O-])=C(C[N+]3(C)CCCC3)CS[C@H]12)c1csc(N)n1`, in assay [3], inhibition of growth (MIC) required 2 µg/mL (≈ 4.16 µM).

Turning to `CC1(C)S[C@@H]2[C@H](NC(=O)[C@H](C(=O)O)c3ccsc3)C(=O)N2[C@H]1C(=O)O` [TICARCILLIN], the MIC in assay [1] was 8 µg/mL (≈ 20.8 µM); in assay [2], 4 µg/mL (≈ 10.4 µM); in assay [3] it was 4 µg/mL (≈ 10.4 µM).

Turning to `CO/N=C(\C(=O)N[C@@H]1C(=O)N2C(C(=O)O)=C(COC(N)=O)CS[C@H]12)c1ccco1` [CEFUROXIME], the results for the MIC in assay [1], in assay [2] and in assay [3] were 256 µg/mL (≈ 603 µM), 4 µg/mL (≈ 9.43 µM) and 0.5 µg/mL (≈ 1.18 µM), respectively.

As to `CCN1CCN(C(=O)N[C@@H](C(=O)N[C@@H]2C(=O)N3[C@@H]2SC(C)(C)[C@@H]3C(=O)O)c2ccccc2)C(=O)C1=O` [PIPERACILLIN], the MIC in assay [1] turned out to be 2 µg/mL (≈ 3.86 µM); in assay [2], 1 µg/mL (≈ 1.93 µM); in assay [3], 64 µg/mL (≈ 124 µM).

Consider `CC(=O)OCC1=C(C(=O)O)N2C(=O)[C@@H](NC(=O)Cc3cccs3)[C@H]2SC1` [CEPHALOTHIN], for which the figures for the MIC in assay [1], in assay [2] and in assay [3] were 64 µg/mL (≈ 161 µM), 16 µg/mL (≈ 40.4 µM) and 1 µg/mL (≈ 2.52 µM), respectively.

`CO/N=C(\C(=O)N[C@@H]1C(=O)N2C(C(=O)O)=C(COC(C)=O)CS[C@H]12)c1csc(N)n1` [CEFOTAXIME]: the MIC turned out to be 16 µg/mL (≈ 35.1 µM) in assay [1], 0.06 µg/mL (≈ 0.132 µM) in assay [2] and 1 µg/mL (≈ 2.2 µM) in assay [3].

Turning to `C[C@@H](O)[C@H]1C(=O)N2C(C(=O)O)=C(S[C@@H]3CN[C@H](C(=O)N(C)C)C3)[C@H](C)[C@H]12` [MEROPENEM], the MIC in assay [1] is 0.06 µg/mL (≈ 0.156 µM); in assay [2], 0.03 µg/mL (≈ 0.0782 µM); in assay [3] it was 0.25 µg/mL (≈ 0.652 µM).

Turning to `CC1(C)S[C@@H]2[C@H](NC(=O)[C@H](N)c3ccccc3)C(=O)N2[C@H]1C(=O)O` [AMPICILLIN], the results for the MIC in assay [1], in assay [2] and in assay [3] were 4 µg/mL (≈ 11.4 µM), 1 µg/mL (≈ 2.86 µM) and 0.25 µg/mL (≈ 0.715 µM), respectively.

With `CO[C@@]1(NC(=O)C(C(=O)O)c2ccsc2)C(=O)N2[C@@H](C(=O)O)C(C)(C)S[C@@H]21` (some centres undefined) [TEMOCILLIN], the MIC in assay [1] stood at 16 µg/mL (≈ 38.6 µM); in assay [2], 16 µg/mL (≈ 38.6 µM); in assay [3] it was 64 µg/mL (≈ 154 µM).

Turning to `CC(C)(O/N=C(\C(=O)N[C@@H]1C(=O)N2C(C(=O)[O-])=C(C[n+]3ccccc3)CS[C@H]12)c1csc(N)n1)C(=O)O` [CEFTAZIDIME], the MIC in assay [1] is 1 µg/mL (≈ 1.83 µM); in assay [2], 0.5 µg/mL (≈ 0.915 µM); in assay [3] it was 16 µg/mL (≈ 29.3 µM).

As to `C[C@@H](O)[C@H]1C(=O)N2C(C(=O)O)=C(SCCNC=N)C[C@H]12` [IMIPENEM ANHYDROUS], the MIC in assay [3] was 0.12 µg/mL (≈ 0.401 µM).

For `C[C@H]1[C@H](NC(=O)/C(=N\OC(C)(C)C(=O)O)c2csc(N)n2)C(=O)N1S(=O)(=O)O` [AZTREONAM], the results for the MIC in assay [1] and in assay [3] were 0.25 µg/mL (≈ 0.574 µM) and 16 µg/mL (≈ 36.7 µM), respectively.
